Compound activity deposited in PubChem by several laboratories.
In the library only some 5.3% were active in any assay of this set; here they are far more common.
FAK inh – FAK kinase inhibitors, primary screen, biochemical; Focal adhesion kinase 1 (Homo sapiens), Q05397; biochemical FAK kinase activity assay; inhibition, %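 (tested at 7 µM)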; 97,000 tested, 0.84% active; AID 727, 2007; in the data active = inhibition above about 19%;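 also: 0% = DMSO and 100% = reference compound high control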
Target sequence (Q05397 whole entry, looked up): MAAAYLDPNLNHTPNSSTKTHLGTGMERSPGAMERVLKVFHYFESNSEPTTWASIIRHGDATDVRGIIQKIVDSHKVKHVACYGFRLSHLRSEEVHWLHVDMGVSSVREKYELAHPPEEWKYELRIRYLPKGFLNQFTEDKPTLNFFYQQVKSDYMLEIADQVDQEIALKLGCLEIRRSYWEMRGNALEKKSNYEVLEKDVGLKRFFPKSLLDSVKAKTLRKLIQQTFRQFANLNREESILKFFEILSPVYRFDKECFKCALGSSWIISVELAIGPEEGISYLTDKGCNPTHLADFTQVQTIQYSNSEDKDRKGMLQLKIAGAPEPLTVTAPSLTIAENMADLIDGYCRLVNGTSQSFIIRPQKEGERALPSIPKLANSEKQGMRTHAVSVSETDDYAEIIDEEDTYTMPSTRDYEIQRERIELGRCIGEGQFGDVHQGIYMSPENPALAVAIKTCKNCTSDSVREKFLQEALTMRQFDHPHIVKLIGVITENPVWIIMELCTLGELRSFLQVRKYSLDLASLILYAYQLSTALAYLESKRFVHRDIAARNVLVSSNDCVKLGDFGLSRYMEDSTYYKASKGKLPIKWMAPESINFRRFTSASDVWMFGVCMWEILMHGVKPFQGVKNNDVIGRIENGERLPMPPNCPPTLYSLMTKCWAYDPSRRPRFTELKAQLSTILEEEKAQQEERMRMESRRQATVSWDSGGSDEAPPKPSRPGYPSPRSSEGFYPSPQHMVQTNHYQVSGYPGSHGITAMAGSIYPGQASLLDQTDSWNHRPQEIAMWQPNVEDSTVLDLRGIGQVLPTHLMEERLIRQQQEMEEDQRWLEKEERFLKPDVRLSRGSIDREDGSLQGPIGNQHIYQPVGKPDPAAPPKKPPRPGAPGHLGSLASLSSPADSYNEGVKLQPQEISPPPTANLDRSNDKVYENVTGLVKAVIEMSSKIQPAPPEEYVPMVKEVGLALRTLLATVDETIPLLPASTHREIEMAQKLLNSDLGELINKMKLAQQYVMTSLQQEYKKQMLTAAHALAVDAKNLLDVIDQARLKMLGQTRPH
Cav32 inh – Cav3.2 calcium influx blockers – cell-based, Fluo-4 calcium fluorescence, FDSS, MLSMR library, primary screen; Cav3.2-expressing cells; hits give low values; B-score at 10 µM; 100,000 tested, 4% active;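 active = single-dose well whose peak fluorescence ratio is a statistical outlier from its plate by either plate-standardised score or position-corrected B-score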
PLK1 PBD inh – Plk1 polo box domain binding inhibitors, primary screen, biochemical, fluorescence polarization. Serine/threonine-protein kinase PLK1 (Homo sapiens), P53350. Plk1 PBD phosphopeptide binding. inhibition, %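 (tested at about 20 µM)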. 97,000 tested, 0.13% active. AID 693, 2007; in the data active = inhibition above about 34%, passing the limit was not always enough
EphB4 ephrin blk – EphB4-ephrin-B2 interaction antagonists, primary screen, biochemical, TNYL-RAW peptide probe, fluorescence polarization; Ephrin type-B receptor 4 (Homo sapiens), P54760; EphB4 LBD / TNYL-RAW-Alexa532 peptide; AID 720, 2007; inhibition, % at 7 µM; 97,000 tested, 0.15% active;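 active = inhibition above the screen-wide mean inhibition plus 3 SD, cut at about 15% in these data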;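 also: 0% = DMSO wells and 100% = excess unlabeled TNYL-RAW peptide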
HIV Rev-RRE inh – HIV-1 Rev-RRE binding inhibitors, primary screen, biochemical, FRET, protein-RNA interaction; P05866; Rev peptide-RRE RNA binding; inhibition, % at 8 µM; 97,000 tested, 0.79% active;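 active = inhibition above the screen-wide mean plus 3 SD, cut at about 35% in these data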;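 also: 0% = median DMSO wells and 100% = median Neomycin B control wells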
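Test system: labelled RRE RNA duplex and labelled Rev peptide. Times: 5 min compound–RNA preincubation, then 15 min with peptide, 25 °C. Doses: single-dose 8 µM. Measured by: FRET, excitation 480 nm, emission 540 nm donor and 671 nm acceptor. Measure: % inhibition of FRET ratio versus controls.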
PLK1 kinase inh – human PLK1 kinase inhibitors, primary screen, biochemical, TR-FRET | recombinant PLK1 kinase, TR-FRET peptide phosphorylation | inhibition, % at 10 µM | 97,000 tested, 0.53% active | AID 619, 2007;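 active = inhibition of 50% or more in the single-concentration screen; inactive = inhibition below 50%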;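 also: 0% = DMSO max control and 100% = H-89 dihydrochloride min control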
An asterisk follows results filed as active; . = no result given.

SMILES	FAK inh	Cav32 inh	PLK1 PBD inh	EphB4 ephrin blk	HIV Rev-RRE inh	PLK1 kinase inh
COc1ccc(S(=O)(=O)N[C@@H](Cc2ccccc2)C(=O)N2CC[C@@]3(O)CCCC[C@H]3C2)cc1	4	0.38	14	-2	8	-12
CC1CCCC(C)N1C(=O)CSc1nnc(COc2ccccc2)n1-c1ccccc1 (centres undefined)	1	-3.5*	-7	-3	2	-28
Cc1ccc(S(=O)(=O)n2nc(-c3ccc(Cl)cc3)nc2NCc2ccco2)cc1	-2	-6.6*	5	-1	10	-6
O=c1nc(-c2ccccc2)c2ccccc2[nH]1	-1	0.014	7	2	4	60*
CCN(CCNC(=O)C1CCCN(Cc2nc(-c3ccc(OC)cc3)oc2C)C1)c1ccccc1 (centres undefined)	1	-4.9*	-3	5	2	-1
CN1CCC(N(C)C(=O)c2ccccc2Nc2ccc(SC(F)F)cc2)CC1	-5	0.85	-7	0	-2	-7
C[C@@]12CCC=C[C@H]1[C@H](c1ccc(C(F)(F)F)cc1)N(Cc1ccccc1)C2=O	.	-1.2	.	.	.	.
Cc1ccc(-c2nc(CS(=O)CC(=O)NCCC(C)C)c(C)o2)cc1 (centres undefined)	4	-1.3	9	3	5	67*
CCOC(=O)C1=C(C)OC(N)=C(C#N)C1c1ccc(OC)c(C)c1OC (centres undefined)	-7	-0.25	17	-2	5	-8
CC(C)C[C@H](NC(=O)c1nc[nH]c1C(=O)N(C)Cc1ccccc1)C(=O)OCc1ccccc1	.	-2.4	.	.	.	.
O=C(O)c1cnn(-c2ccccc2)c1-n1cccc1	-5	0.19	-10	3	-1	-7
CC(C)c1ccc(NC(=O)COc2nnc(-c3cccs3)c(-c3cccs3)n2)cc1	15	-5.1*	-1	-1	12	-10
CCOC(=O)c1c(-c2cccc([N+](=O)[O-])c2)csc1NC(=O)CCCOc1ccccc1OC	4	-4.8*	-38	5	1	-4
CCOC(=O)c1c(N2C(=O)Nc3cc(Cl)c(Cl)cc3N2O)sc2c1CCCCC2	18	-3.9*	8	1	10	-20
CC(C(=O)N/N=C/c1ccc(N(C)C)c(Br)c1)N(c1ccccc1)S(C)(=O)=O (centres undefined)	-4	-6*	12	11	2	-4
O=C(Nc1cccc(F)c1)C1CC(=O)N(c2ccc(Cl)cc2)C1 (centres undefined)	0	-5.8*	-34	-3	2	0
O=C(NCc1ccc(F)cc1)N[C@@H](Cc1ccccc1)C(=O)O	.	-0.093	.	.	.	.
Nc1ccc(C(=O)N/N=C/c2ccccc2)cc1	-4	-5.1*	2	-7	1	-5
CCOC(=O)c1sc2nc(CC(=O)OC)nc(NCC(=O)OC)c2c1C	-3	0.36	-11	4	2	9
CCc1ccc(C(C)NC(=O)c2ccc(F)cc2)cc1 (centres undefined)	1	-4.1*	4	1	1	0
CC12CC(NC(=O)N1c1cccc(C(=O)N3CCN(c4ccccc4F)CC3)c1)c1ccccc1O2 (centres undefined)	-1	-4.6*	-2	8	5	-5
CC(C)(C)C(=O)Nc1nc(C2CCCN2S(=O)(=O)c2ccc(Cl)cc2)cs1 (centres undefined)	1	-4*	8	3	11	-1
O=C(CSCC(=O)N1CCCCC1)Nc1nc(-c2cccs2)cs1	-3	-3.7*	-2	-1	6	-8
O=C(N/N=C/c1ccccc1Br)c1ccc(CSc2cccc3cccnc23)cc1	0	-5.2*	12	1	12	-2
CCN(CC)S(=O)(=O)c1cccc(-c2nnc(SCC(=O)c3cc(C)n(C)c3C)o2)c1	-2	-0.48	-12	-3	-1	-6
Cc1cc2nc(SCCOC(=O)Nc3ccc(Cl)cc3)nc(C)c2cc1C	0	-0.66	-15	-5	3	7
O=C(Nc1nc(-c2ccccc2)cs1)C1c2ccccc2Oc2ccccc21	3	-5.2*	10	3	7	-16
